Columns and labels:
[1] = tested on: MCF-7 cells; assay: MCF-7 cell proliferation assay; type: cell-based, human
In short: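 MCF-7 cells exposed to test compound or E2 at six concentrations from 10–12 to 10–7 M in EA-free medium. Proliferation read as MTT product absorbance at 570 nm. Three independent trials, each in triplicate. % RME2 = 100 × (OD test − OD VC)/(max OD E2 − OD VC). EC50 from curve fitting. EEF = EC50 of E2/EC50 of sample. One-way ANOVA with Dunnett's test versus E2 at each concentration.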

[2] = tested on: chicken embryo; assay: Chicken embryonic assay; type: in vivo; conditions: for malformation rate / mortality rate / number of dead chicken embryo / number of malformation chicken embryo / weights: embryo / weights: heart / weights: liver: egg injection, day 18
[3] = tested on: chicken fetal liver; assay: TBARs level; type: in vivo
[4] = tested on: S. typhimurium TA98; assay: Ames test, strain TA98; type: cell-based, Salmonella typhimurium
[5] = tested on: S. typhimurium TA100; assay: Ames test, strain TA100; type: cell-based, Salmonella typhimurium
[6] = tested on: S. typhimurium tester strains (TA98, TA100, and TA102); assay: Ames test, overall over three strains; type: cell-based, Salmonella typhimurium; conditions: 5 × 10^–5 to 50 pmol/plate, with or without S9
[7] = tested on: ERβ; conditions: cited from earlier work
[8] = tested on: Swiss mice; conditions: 100 and 200 mg/kg; cited from earlier work
[9] = tested on: zebrafish embryos; conditions: at 1–50 μM; cited from earlier work
[10] = higher dose (0.5 mM: 450–500 μg/kg; E2 0.1 mM: 91 μg/kg)
[11] = lower dose (0.05 mM: 45–50 μg/kg; E2 0.01 mM: 9.1 μg/kg)
[12] = TA100 +S9, 5 × 10^–2 pmol/plate
[13] = TA100 +S9, 5 × 10^–3 pmol/plate
[14] = TA100 +S9, 5 × 10^–4 pmol/plate
[15] = TA100 +S9, 5 × 10^–5 pmol/plate
[16] = TA100 -S9, 5 × 10^–2 pmol/plate
[17] = TA100 -S9, 5 × 10^–3 pmol/plate
[18] = TA100 -S9, 5 × 10^–4 pmol/plate
[19] = TA100 -S9, 5 × 10^–5 pmol/plate

O=c1cc(-c2ccc(O)cc2)oc2cc(O)cc(O)c12 [apigenin]
EEF (estradiol equivalent factor) ([1]; EC50 of E2 divided by that of the test compound): 0.16 | EC50 ([1]; Homo sapiens, MCF7): 0.062 nM | max % RME2 ([1]; highest % RME2 (relative maximum % E2) in test range 10^–12–10^–7 M): 27% | malformation rate [2, 10]: 0.0% | mortality rate [2, 10]: 10.0% | number of dead chicken embryo [2, 10]: 1 | number of malformation chicken embryo [2, 10]: 0 | weights: embryo [2, 10]: 21.49 ± 1.44 g | weights: heart [2, 10]: 0.17 ± 0.02 g | weights: liver [2, 10]: 0.41 ± 0.02 g | fetal liver weight, lower compared with the VC ([2]; higher-dose treatment): ~20% | malformation rate [2, 11]: 11.11% | mortality rate [2, 11]: 10.0% | number of dead chicken embryo [2, 11]: 1 | number of malformation chicken embryo [2, 11]: 1 | weights: embryo [2, 11]: 24.29 ± 0.03 g | weights: heart [2, 11]: 0.18 ± 0.02 g | weights: liver [2, 11]: 0.44 ± 0.02 g | TBARs value ([3]; higher dose (0.5 mM: 450–500 μg/kg)): 112.31 nmol/g | TBARs value ([3]; lower dose (0.05 mM: 45–50 μg/kg)): 103.73 nmol/g | MI ([4]; TA98 +S9, 0.5 pmol/plate): 1.1 | number of revertants/plate (M ± SD) ([4]; TA98 +S9, 0.5 pmol/plate): 85 ± 6 revertants/plate | MI ([4]; TA98 +S9, 5 pmol/plate): 1.1 | number of revertants/plate (M ± SD) ([4]; TA98 +S9, 5 pmol/plate): 80 ± 10 revertants/plate | MI ([4]; TA98 +S9, 50 pmol/plate): 1.0 | number of revertants/plate (M ± SD) ([4]; TA98 +S9, 50 pmol/plate): 75 ± 20 revertants/plate | MI ([4]; TA98 +S9, 5 × 10^–2 pmol/plate): 1.2 | number of revertants/plate (M ± SD) ([4]; TA98 +S9, 5 × 10^–2 pmol/plate): 87 ± 6 revertants/plate | MI ([4]; TA98 +S9, 5 × 10^–3 pmol/plate): 1.1 | number of revertants/plate (M ± SD) ([4]; TA98 +S9, 5 × 10^–3 pmol/plate): 80 ± 18 revertants/plate | MI ([4]; TA98 +S9, 5 × 10^–4 pmol/plate): 1.1 | number of revertants/plate (M ± SD) ([4]; TA98 +S9, 5 × 10^–4 pmol/plate): 83 ± 9 revertants/plate | MI ([4]; TA98 +S9, 5 × 10^–5 pmol/plate): 0.9 | number of revertants/plate (M ± SD) ([4]; TA98 +S9, 5 × 10^–5 pmol/plate): 68 ± 2 revertants/plate | MI ([4]; TA98 -S9, 0.5 pmol/plate): 0.9 | number of revertants/plate (M ± SD) ([4]; TA98 -S9, 0.5 pmol/plate): 9 ± 1 revertants/plate | MI ([4]; TA98 -S9, 5 pmol/plate): 1.3 | number of revertants/plate (M ± SD) ([4]; TA98 -S9, 5 pmol/plate): 13 ± 1 revertants/plate | MI ([4]; TA98 -S9, 50 pmol/plate): 1.1 | number of revertants/plate (M ± SD) ([4]; TA98 -S9, 50 pmol/plate): 11 ± 4 revertants/plate | MI ([4]; TA98 -S9, 5 × 10^–2 pmol/plate): 1.0 | number of revertants/plate (M ± SD) ([4]; TA98 -S9, 5 × 10^–2 pmol/plate): 10 ± 4 revertants/plate | MI ([4]; TA98 -S9, 5 × 10^–3 pmol/plate): 1.0 | number of revertants/plate (M ± SD) ([4]; TA98 -S9, 5 × 10^–3 pmol/plate): 10 ± 3 revertants/plate | MI ([4]; TA98 -S9, 5 × 10^–4 pmol/plate): 0.7 | number of revertants/plate (M ± SD) ([4]; TA98 -S9, 5 × 10^–4 pmol/plate): 7 ± 3 revertants/plate | MI ([4]; TA98 -S9, 5 × 10^–5 pmol/plate): 1.0 | number of revertants/plate (M ± SD) ([4]; TA98 -S9, 5 × 10^–5 pmol/plate): 10 ± 3 revertants/plate | MI ([5]; TA100 +S9, 0.5 pmol/plate): 1.4 | number of revertants/plate (M ± SD) ([5]; TA100 +S9, 0.5 pmol/plate): 415 ± 4 revertants/plate | MI ([5]; TA100 +S9, 5 pmol/plate): 1.3 | number of revertants/plate (M ± SD) ([5]; TA100 +S9, 5 pmol/plate): 390 ± 4 revertants/plate | MI ([5]; TA100 +S9, 50 pmol/plate): 1.3 | number of revertants/plate (M ± SD) ([5]; TA100 +S9, 50 pmol/plate): 400 ± 2 revertants/plate | MI [5, 12]: 1.2 | number of revertants/plate (M ± SD) [5, 12]: 377 ± 15 revertants/plate | MI [5, 13]: 1.1 | number of revertants/plate (M ± SD) [5, 13]: 349 ± 10 revertants/plate | MI [5, 14]: 1.1 | number of revertants/plate (M ± SD) [5, 14]: 342 ± 14 revertants/plate | MI [5, 15]: 1.2 | number of revertants/plate (M ± SD) [5, 15]: 358 ± 6 revertants/plate | MI ([5]; TA100 -S9, 0.5 pmol/plate): 1.0 | number of revertants/plate (M ± SD) ([5]; TA100 -S9, 0.5 pmol/plate): 94 ± 4 revertants/plate | MI ([5]; TA100 -S9, 5 pmol/plate): 1.0 | number of revertants/plate (M ± SD) ([5]; TA100 -S9, 5 pmol/plate): 96 ± 4 revertants/plate | MI ([5]; TA100 -S9, 50 pmol/plate): 1.0 | number of revertants/plate (M ± SD) ([5]; TA100 -S9, 50 pmol/plate): 96 ± 8 revertants/plate | MI [5, 16]: 0.9 | number of revertants/plate (M ± SD) [5, 16]: 85 ± 6 revertants/plate | MI [5, 17]: 0.8 | number of revertants/plate (M ± SD) [5, 17]: 75 ± 13 revertants/plate | MI [5, 18]: 0.9 | number of revertants/plate (M ± SD) [5, 18]: 83 ± 6 revertants/plate | MI [5, 19]: 0.9 | number of revertants/plate (M ± SD) [5, 19]: 87 ± 6 revertants/plate | Ames test outcome (signs of mutagenicity) [6]: signs of mutagenicity | binding affinity for ERβ [7]: 6% | hepatotoxicity [8]: led to hepatotoxicity | developmental toxicity in zebrafish model [9]: showing developmental toxicity

— paper PMC8851455 (ACS Omega, 2022)
